From PubChem
LEDGF integ inh – blockers of LEDGF/p75-dependent integrase strand transfer – biochemical, TR-FRET, high throughput, primary screen; HIV-1 integrase (with human LEDGF/p75); TR-FRET IN-LEDGF/p75 DNA integration, Eu/Cy5; 370,000 compounds, 0.64% hits; inhibition, % at 3.7 µM;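 active = inhibition above the screen-wide mean plus 3 SD, cut at about 13% in these data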;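 note: signal is the Cy5 over europium emission ratio at 671 and 618 nm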
MBD2 DNA inh – inhibitors of MBD2 binding to methylated DNA, primary screen, biochemical, TR-FRET, DNA-binding domain, human; Methyl-CpG-binding domain protein 2 (Homo sapiens), Q9UBB5; MBD2 binding to methylated oligonucleotide; inhibition, % at 4.4 µM; 370,000 compounds, 0.31% hits; AID 686964, 2013; in the data active = inhibition above about 13%
UHRF1 binding – UHRF1 methylated DNA binding inhibitors, primary screen, counter-screen for MBD2 inhibitor project, biochemical, TR-FRET, human UHRF1, single concentration; 370,000 compounds, 0.75% hits; inhibition, % at 4.4 µM; UHRF1 binding to methylated oligo; E3 ubiquitin-protein ligase UHRF1 (Homo sapiens), Q96T88; AID 687016, 2013; in the data active = inhibition above about 21%;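 note: UHRF1 SRA domain binding a hemimethylated CpG hairpin DNA probe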
CASP6 VEID inh – human caspase-6 inhibitors, primary screen, biochemical, VEID-R110 fluorescence, single point, set 2; 350,000 compounds, 0.53% hits; purified caspase-6, Z-VEID-R110 cleavage fluorescence; P55212; inhibition, % at 12.5 µM;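 active = mean inhibition across replicates at least about 35%, with every replicate also reaching that limit, limit read from the data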
NSD2 inh – NSD2 histone methyltransferase inhibitors, primary screen, biochemical, AlphaScreen, single concentration, set 2 | NSD2 peptide methylation, 120 min | inhibition, % at 12.5 µM | Histone-lysine N-methyltransferase NSD2 (Homo sapiens), O96028 | 310,000 compounds, 0.54% hits; in the data active = inhibition above about 50%
Target sequence (O96028 whole entry, looked up): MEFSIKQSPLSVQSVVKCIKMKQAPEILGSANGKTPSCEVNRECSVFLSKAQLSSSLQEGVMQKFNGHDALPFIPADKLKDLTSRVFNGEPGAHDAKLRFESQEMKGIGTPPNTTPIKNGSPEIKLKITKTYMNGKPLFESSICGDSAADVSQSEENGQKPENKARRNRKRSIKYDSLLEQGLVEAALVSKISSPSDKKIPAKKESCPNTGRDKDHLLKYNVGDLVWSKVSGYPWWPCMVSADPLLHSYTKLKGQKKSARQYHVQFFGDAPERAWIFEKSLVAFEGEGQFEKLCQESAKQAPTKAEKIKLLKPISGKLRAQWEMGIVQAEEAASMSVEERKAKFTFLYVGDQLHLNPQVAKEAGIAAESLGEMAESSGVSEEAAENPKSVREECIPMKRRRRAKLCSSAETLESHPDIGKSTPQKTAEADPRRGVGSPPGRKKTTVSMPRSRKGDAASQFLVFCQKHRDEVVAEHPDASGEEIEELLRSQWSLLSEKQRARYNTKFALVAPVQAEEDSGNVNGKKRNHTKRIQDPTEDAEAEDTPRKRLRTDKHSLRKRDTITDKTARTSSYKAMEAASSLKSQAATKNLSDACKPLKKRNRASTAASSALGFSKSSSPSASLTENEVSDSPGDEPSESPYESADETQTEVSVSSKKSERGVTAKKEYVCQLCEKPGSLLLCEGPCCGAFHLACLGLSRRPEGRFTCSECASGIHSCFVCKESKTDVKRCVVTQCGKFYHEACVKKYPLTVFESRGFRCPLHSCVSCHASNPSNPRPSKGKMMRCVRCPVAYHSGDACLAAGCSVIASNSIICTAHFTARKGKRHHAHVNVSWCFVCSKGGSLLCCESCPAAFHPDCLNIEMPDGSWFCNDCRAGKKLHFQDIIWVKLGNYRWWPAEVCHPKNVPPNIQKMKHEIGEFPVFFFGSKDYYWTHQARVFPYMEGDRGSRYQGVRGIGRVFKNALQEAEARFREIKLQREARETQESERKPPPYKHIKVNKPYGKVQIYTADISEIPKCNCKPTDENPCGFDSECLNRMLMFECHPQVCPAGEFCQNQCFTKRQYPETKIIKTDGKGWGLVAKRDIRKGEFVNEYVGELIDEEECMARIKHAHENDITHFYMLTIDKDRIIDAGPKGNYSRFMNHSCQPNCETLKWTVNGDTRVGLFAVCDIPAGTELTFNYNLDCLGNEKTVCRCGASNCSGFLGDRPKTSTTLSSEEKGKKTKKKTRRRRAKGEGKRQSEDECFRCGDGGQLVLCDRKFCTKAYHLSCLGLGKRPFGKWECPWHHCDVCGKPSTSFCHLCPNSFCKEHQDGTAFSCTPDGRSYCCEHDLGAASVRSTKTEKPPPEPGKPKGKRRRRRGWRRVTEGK
TDP2 absorb – human TDP2 enzyme inhibitors, primary screen, biochemical, epi absorbance, recombinant enzyme; Tyrosyl-DNA phosphodiesterase 2 (Homo sapiens), O95551; T5PNP hydrolysis, p-nitrophenol absorbance 415 nm; inhibition, % at 12.8 µM; 370,000 compounds, 0.34% hits; AID 720702, 2013;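 active = inhibition above the mean of all tested compounds plus 3 SD, set per campaign, cut at about 25% in these data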
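Test system: Human TDP2 enzyme | Reagent: 5 mM T5PNP | Compound dosing: 12.8 µM single point, 1% DMSO | Incubation: Enzyme reaction with compound for 2 h at 37 °C | Technique: p-Nitrophenol epi absorbance | Read-out: % inhibition relative to enzyme-containing and enzyme-free wells | Benchmarks: High control without enzyme, low control DMSO plus TDP2 | Replicates: Singlicate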
TDP2 inh conf – human TDP2 enzyme inhibitors, retest, confirmation, biochemical, epi absorbance, recombinant enzyme; inhibition, % at 12.8 µM; absorbance read-out; shares compounds with TDP2 absorb; 1,100 compounds, 22% hits; in the data active = inhibition above about 25%
IN multimer up – HIV-1 IN multimer formation enhancers, counter-screen for LEDGF/p75 integration inhibitor project, biochemical, TR-FRET; shares compounds with LEDGF integ inh; TR-FRET HIV-1 integrase multimerization; activation, % at 7.7 µM; 2,000 compounds, 17% hits; AID 1053131, 2014; in the data active = activation above about 8.9%
TR-FRET interf – TR-FRET optical interference artefacts, confirmation, artefact control for LEDGF/p75-dependent integration inhibitor project, biochemical, HIV-1 IN multimerization; 2,000 tested, under 10 active; TR-FRET optical interference counterscreen; inhibition, % at 7.7 µM; shares compounds with LEDGF integ inh; AID 1053135, 2014;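 active = inhibition above the mean over all tested compounds plus 3 SD, which no compound reached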
LEDGF integ conf – inhibitors of HIV-1 IN-LEDGF/p75 DNA integration, confirmation, biochemical, TR-FRET. 2,000 compounds, 36% hits. shares compounds with LEDGF integ inh. AID 1053136, 2014. TR-FRET LEDGF/p75-dependent HIV-1 integration. inhibition, % at 3.7 µM; in the data active = inhibition above about 14%
Of the large screens only hits and unclear results are named; the others gave an inactive call (follow-up assays come after a bar, where shown). Hits are enriched below; roughly 1.8% of the tested compounds scored in any of these assays.

COc1ccc(NC2=C(NC(C)=O)C(=O)c3ccccc3C2=O)cc1	none
CCS(=O)(=O)NCC[C@H]1CC[C@@H](NC(=O)C2CCC2)[C@H](CO)O1	none (no result: LEDGF integ inh, MBD2 DNA inh, UHRF1 binding, NSD2 inh, TDP2 absorb)
O=C1N=C(N2CCCCC2)S/C1=C/C1=Cc2ccccc2OC1	none
COc1ccccc1Nc1cc2cc(Br)ccc2c(=O)[nH]1	LEDGF integ inh 21, TDP2 absorb 63 (no result: CASP6 VEID inh, NSD2 inh) | TDP2 inh conf 57 | IN multimer up inactive | TR-FRET interf inactive | LEDGF integ conf 73
Cc1ccc(O)c(NC(=S)NC(=O)/C=C/c2ccco2)c1	none
Cc1ccc(C2C(C#N)=C(N)Oc3n[nH]c(-c4cccnc4)c32)o1 (stereo not drawn)	none
COc1ccc(O)c(C(c2c(C)[nH][nH]c2=O)c2c(C)[nH][nH]c2=O)c1	LEDGF integ inh 22, CASP6 VEID inh 72, TDP2 absorb 73 (no result: NSD2 inh) | TDP2 inh conf 73 | IN multimer up inactive | TR-FRET interf inactive | LEDGF integ conf inactive
CC(O)CC(=O)OC[C@]12CC[C@H]3[C@@](C)(CC[C@H]4C(C)(C)CCC[C@]34C)[C@@H]1CC(C1=CC(=O)OC1O)O2 (stereo partly drawn)	LEDGF integ inh 23 (no result: NSD2 inh) | IN multimer up inactive | TR-FRET interf inactive | LEDGF integ conf 41
N#Cc1cccc(NC(=O)CSc2sc3c(O)cc(=O)[nH]c3c2C#N)c1	none (no result: NSD2 inh)
CC(=O)N1[C@@H]2c3ccc(-c4cccc(F)c4)c(=O)n3C[C@H]1[C@H](CO)[C@H]2C(=O)NCCCN(C)C	none (no result: LEDGF integ inh, MBD2 DNA inh, UHRF1 binding, NSD2 inh, TDP2 absorb)
C[C@H]1CN([C@@H](C)CO)C(=O)c2cc(NC(=O)CCCN(C)C)ccc2O[C@@H]1CN(C)Cc1ccc(-c2ccccc2)cc1	none (no result: LEDGF integ inh, MBD2 DNA inh, UHRF1 binding, NSD2 inh, TDP2 absorb)
CC(C)NC(=O)Nc1ccc2c(c1)C(=O)N([C@@H](C)CO)C[C@H](C)[C@H](CN(C)S(=O)(=O)c1ccc(F)cc1)OCCCC[C@H](C)O2	none (no result: LEDGF integ inh, MBD2 DNA inh, UHRF1 binding, NSD2 inh, TDP2 absorb)
O=C1CC(c2ccco2)CC(O)=C1C=NCC1NCCc2ccccc21 (stereo not drawn)	LEDGF integ inh 23 (no result: CASP6 VEID inh) | IN multimer up inactive | TR-FRET interf inactive | LEDGF integ conf inactive
CCCC(=O)Nc1ccc2c(c1)OC[C@H](C)N(CCC(F)(F)F)C[C@H](C)[C@@H](OC)CN(C)C2=O	none (no result: LEDGF integ inh, MBD2 DNA inh, UHRF1 binding, NSD2 inh, TDP2 absorb)
CCCCCn1cnc2c(=S)nc(N)[nH]c21	none
Cc1cccc(-c2ccc([C@@H]3[C@H](CO)N4CCCCN(S(=O)(=O)c5cn(C)cn5)C[C@@H]34)cc2)c1	none (no result: LEDGF integ inh, MBD2 DNA inh, UHRF1 binding, NSD2 inh, TDP2 absorb)
CC1=NN(c2ccc(C)cc2C)C(=O)C1C(c1ccccc1O)C1C(=O)N(c2ccc(C)cc2C)N=C1C (stereo not drawn)	LEDGF integ inh 29, TDP2 absorb 79 (no result: CASP6 VEID inh) | TDP2 inh conf inactive | IN multimer up inactive | TR-FRET interf inactive | LEDGF integ conf inactive
C[C@@H]1CN([C@H](C)CO)C(=O)c2cc(-c3ccccc3F)cnc2O[C@H]1CN(C)Cc1cccc(C(=O)O)c1	none (no result: LEDGF integ inh, MBD2 DNA inh, UHRF1 binding, NSD2 inh, TDP2 absorb)
Cc1cc(NC(=O)CSc2nnc(COc3ccccc3)n2Cc2ccco2)no1	none (no result: CASP6 VEID inh)
CCCC(=Nc1ccc(N)cc1)C1=C(O)C(C(=O)OC)C(C)(C)CC1=O (stereo not drawn)	LEDGF integ inh 54, TDP2 absorb 53 (no result: CASP6 VEID inh, NSD2 inh) | TDP2 inh conf inactive | IN multimer up 21 | TR-FRET interf inactive | LEDGF integ conf inactive
COc1ccccc1Cc1c(-c2ccco2)nc2cc(C)c(Br)c(C)n12	LEDGF integ inh 14, UHRF1 binding 25 (no result: NSD2 inh) | IN multimer up inactive | TR-FRET interf inactive | LEDGF integ conf 21
Cc1c(C(=O)NCCN2CCOCC2)oc2ccc(Br)cc12	LEDGF integ inh 18.3 | IN multimer up inactive | TR-FRET interf inactive | LEDGF integ conf inactive
Cc1c2ccccc2nc2c(F)c(NC(C)C)c(F)c(F)c12	LEDGF integ inh 13 (no result: CASP6 VEID inh) | IN multimer up inactive | TR-FRET interf inactive | LEDGF integ conf inactive
COc1ccc(S(=O)(=O)N2CCCC(C(=O)NCC3CCCO3)C2)cc1Cl (stereo not drawn)	none
N#CCC1(O)C(=O)N(Cc2ccccc2)c2ccccc21 (stereo not drawn)	LEDGF integ inh 76 (no result: NSD2 inh) | IN multimer up inactive | TR-FRET interf inactive | LEDGF integ conf inactive
CCOc1ccc(NC(=S)Nc2cccc3cnccc23)cc1	none (no result: CASP6 VEID inh)
COc1ccc(-n2c(C)cc(/C=N/Nc3nnc(C)n3N)c2C)cc1	LEDGF integ inh 49, TDP2 absorb 73 (no result: CASP6 VEID inh, NSD2 inh) | TDP2 inh conf inactive | IN multimer up inactive | TR-FRET interf inactive | LEDGF integ conf inactive
COP(=O)(OC)C(=NNS(=O)(=O)c1ccc(C)cc1)c1ccccc1	LEDGF integ inh 27 | IN multimer up inactive | TR-FRET interf inactive | LEDGF integ conf inactive
Cc1ccc(S(=O)(=O)Nc2cc3c(C(=O)Nc4ccccc4)c(C)oc3c3ccccc23)cc1	none
CCN(CC)CCN(Cc1cc2cc3c(cc2[nH]c1=O)OCO3)C(=S)NCc1ccco1	none
C/C(=C\C(=O)c1ccc(F)cc1)Nc1ccc(N2CCOCC2)cc1	LEDGF integ inh 23 (no result: CASP6 VEID inh) | IN multimer up inactive | TR-FRET interf inactive | LEDGF integ conf inactive
Cc1nnc(N/N=C/c2ccco2)n1N	LEDGF integ inh 43, TDP2 absorb 69 | TDP2 inh conf inactive | IN multimer up inactive | TR-FRET interf inactive | LEDGF integ conf inactive
